Fewer inactive variants are shown than the library holds.
B1: tRNA (parent)
chain: GUUCCGUUGGCGUAAUGGUAACGCGUCUCCCUCCUAAGGAGAAGACUGCGGGUUCGAGUCCCGUACGGAACG

Variants of: B1
Experiment: yeast fitness relative to wild type (ratio to wild type); higher = fitter; tRNA-Arg(CCU), competitive growth, 37 C, YPD
How it was run: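 Start and end populations of a pooled competition were compared by 100-nucleotide paired-end sequencing of gene amplicons. The Saccharomyces cerevisiae strains carried tRNA-Arg(CCU) gene variants at the native genomic locus, synthesised with a 3% per-site mutation rate at 69 sites, and competed in YPD at 37°C for 24 hours in six parallel replicates. Darwinian fitness relative to wild type was based on the change in genotype frequencies. Genotypes required ≥ 100 starting reads, and estimates < 0.5 were set to 0.5.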

| Variant | yeast fitness |
| --- | --- |
| GUUCCGUUGGCGUAAUGGUAGCGCGUCUUCCUCCUAAGAAGAAGUCUGCGGGUUCGAGUCCCGUACGGAACG | 0.547 |
| GUUCCGUUGGCGUAAUGGUAGCGCGUCUUCCUCCUAAGGACGAGACUGCGGGGUCGCGUCCCGUACGGAACG | ≤ 0.5 |
| GUUCCGUUGGCGUAAUGGUAGCGCGUCUCCCUCCUAAGGAGAAGACUGCGGGUUCGAGUCGCGUAUGGUACG | ≤ 0.5 |
| GUUCCGUUGGCGUAAUGGUAGCGCGUCUCCCUCCUAAGGAGAAGAUUGCGGGUUGGAGUCCCGUACGGAACG | 0.603 |
| GUUCCGUUGGCGUAAUGGUAGCGCGUCUCCCUUCUAAGGAGAAGACUGCGGGUUCGAGUCCCGUACGGAACG | 0.73 |
| GUUCCGUUGGCGUAAUGGUAGCGCGUCUCCCUCGUAAGGAGAAGACUGCGGGUUCGAGUCCCAUACCGAACG | ≤ 0.5 |
| GUUCCGUUGGCGUAAUGGUAGCGCGUCUCUCUCCUAAGGAGAAGACUGCGGGUUCGAGUCCCGUACGCAACG | 0.582 |
| GUUCCGUUGGCGUAAUGGUAGCGCGUCUCCCUCUUAGGGAGAAGACUGCGGGUUCGAGUACCGUACGGAACG | 0.651 |
| GUUCCGUUGGCGUAAUGGUAGCGCGUCUCCUUCCUAGGGAGAAGACUGCGGGUUCGAGUCCGGUACGGAACG | ≤ 0.5 |
| GUUCCGUUGGCGUAAUGGUAGCGCGUCUCCCUCUUAAGGAGAAGACUACGGGUUCGAGUCCCGUACAGAACG | ≤ 0.5 |
| GUUCCGUUGGCGUAAUGGUAGCGCGUCUCCCUCGUAAGGAGAAGACUGCGGGUUCGAGUCUCGUACGGACCG | 0.555 |
| GUUCCGUUGGCGUAAUGGUAGCGCGUCUCCCUCCUAAGGAGAAGAUUGCGGGUUCGAGUACCGUACGGAACG | ≤ 0.5 |
| GUUCCGUUGGCGUAAUGGUAGCGCGUCUCCCUCCUAAGGAGAAGAAUGCGGGUUCGAGUCCCGUACGGACCG | 1.07 |
| GUUCCGUUGGCGUAAUGGUAGCGCGUCUCCCUCGUAAGGAGAAGACUGCGGGUUCGAGUCCCGUAUGGAACG | ≤ 0.5 |
| GUUCCGUUGGCGUAAUGGUAGCGCGUCUCCCUACUAAGGAGAAGACUGUGGGUUGGAGUCCCGUACGGAACG | ≤ 0.5 |
| GUUCCGUUGGCGUAAUGGUAGCGCGUCUCCCUCCUAAGGAGAAGACUGCGGGUUGGAGUCCCGUAUGGCACG | ≤ 0.5 |
| GUUCCGUUGGCGUAAUGGUAGCACGUCUCCCUCCUAAGGAGAAGACUGCGGGUUCGUGUCCCGUACGGAUCG | ≤ 0.5 |
| GUUCCGUUGGCGUAAUGGUAGCGCGUCUCCGUCCUAAGGAGAAGACUGCGGGUUCGAGUCCCGUACGGCACG | 0.755 |
| GUUCCGUUGGCGUAAUGGUAGCGCGUCUCCCUUCUAAGGAGAACACUGCGGGUUCGAGUCCCGUACGGACCG | ≤ 0.5 |

| Variant | yeast fitness |
| --- | --- |
| GUUCCGUUGGCGUAAUGGUAGCGCGUCUCCCUCCUAAGGAGAAGAUUGCGGGUUCAAGUCGCGUACGGAACG | ≤ 0.5 |
| GUUCCGUUGGCGUAAUGGUAGCGCGUCUCCUUCCUAAGGAGAAGACUGCGGCUUCGAGUCCCGUACGAAACG | ≤ 0.5 |
| GUUCCGUUGGCGUAAUGGUAGCGCGUCUCCCUUCUAAGGAGAAGACUGCGCGUUCGAGUCCCGUACGGAACG | ≤ 0.5 |
| GUUCCGUUGGCGUAAUGGUAGCGCGUCUCCGUCCUAAGGAGAAGACUGCGGGUUCGAGUCCCGUACGGAACG | 1.05 |
| GUUCCGUUGGCGUAAUGGUAGCACGUGUCCCUCCUAAGCAGAAGGCUGCGGGUUCGAGUCCCGUACGGAACG | ≤ 0.5 |
| GUUCCGUUGGCGUAAUGGUAGCGCGUCUCCCUCCUAAGGAGAAGACUGCGGGUUCGAGUCGCGUACGGAACG | 0.654 |
| GUUCCGUUGGCGUAAUGGUAGCGCGUCUCCCUCCUAAGGAGAAGACUGCGGGUUCGAGUCACGUACGGAACG | 0.645 |
| GUUCCGUUGGCGUAAUGGUAGCGCGUCUCCCUCCUAAGGAGAAGACUGCGGGUUCGAGUCUCGUACGGAACG | 1 |
| GUUCCGUUGGCGUAAUGGUAGCGCGUCUCCCUUCUAAGGAGAAGACUGCGGGUUCGAGUUCCGUACGGAACG | 0.603 |
| GUUCCGUUGGCGUAAUGGUAGCGCGUCUCCCUUCUAAGGAGAAGACUGCGGGUUCGAGUACCGUACGGAACG | ≤ 0.5 |
| GUUCCGUUGGCGUAAUGGUAGCGCGUCUCCCUCCUAAGGAGAAGAUUGCGGGUUCGAGUCCUGUACGGAACG | 1.1 |
| GUUCCGUUGGCGUAAUGGUAGCGCGUCUCGCUCCUAAGGAGAAGACUGCGGGUGCGAGUCCCGUGCGUACCG | ≤ 0.5 |
| GUUCCGUUGGCGUAAUGGUAGCGCGUCUCGCUCCUAAGGAGAAGACUGCGGGUUCGAGUCCCGUACUGAACG | ≤ 0.5 |
| GUUCCGUUGGCGUAAUGGUAGCGCGUCUCCCUCUUAAGGAGAAGACUGCGGGUUCGAGUCCCGUACGGAACG | 0.701 |
| GUUCCGUUGGCGUAAUGGUAGCGCGUCUCCCUCGUAAGGAGAAGACUGCGGGUUCGAGUCCCGUACGGAACG | 0.598 |
| GUUCCGUUGGCGUAAUGGUAGCGCGUCUCCCUACUAAGGCGAAGACUGCGGGUUCGAGUCCCGUACGGAACG | 0.527 |
| GUUCCGUUGGCGUAAUGGUAGCGCGUCUCCCUGCUAAGGAGAAGACUGCGGGUUCGAGUCCCGUACAGAACG | ≤ 0.5 |
| GUUCCGUUGGCGUAAUGGUAGCGCGUCUCCAUCCUAAGGAGGAGACUGCGGGUUCGAGUCCCGUACGGAACG | 0.561 |

Source: the RNAGym collection of RNA variant scans (doi:10.1126/science.aae0568)
